According to ChEMBL document CHEMBL4602716, “Development of Selective Histone Deacetylase 6 (HDAC6) Degraders Recruiting Von Hippel-Lindau (VHL) E3 Ubiquitin Ligase” (ACS Med Chem Lett, 2020):
Activity calls are given as the source filed them. The rule behind the calls is not given here.

What was measured:
Type in all cases: cell-based
[1] = target: T1, von Hippel-Lindau disease tumor suppressor/Protein deacetylase HDAC6 (Homo sapiens, UniProt Q9UBN7+P40337); experiment: Protac activity at VHL/HDAC6 in human MM1S cells measured after 6 hrs by ELISA relative to control
Procedure, shortened: (§1)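 MM1S multiple myeloma cells exposed to degraders for 6 h. HDAC6 protein level was read by in-cell ELISA; dose-response ran from 1 nM to 3 μM. DC50 and Dmax were derived from the dose-response curve.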
Target sequence in this assay (P40337 whole entry, looked up): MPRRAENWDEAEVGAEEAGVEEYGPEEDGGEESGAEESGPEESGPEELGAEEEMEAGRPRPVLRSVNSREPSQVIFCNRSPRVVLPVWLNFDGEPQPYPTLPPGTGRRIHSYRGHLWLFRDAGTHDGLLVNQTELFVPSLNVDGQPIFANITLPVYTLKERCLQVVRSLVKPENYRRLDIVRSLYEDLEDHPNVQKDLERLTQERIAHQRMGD
Target sequence in this assay (Q9UBN7 whole entry, looked up): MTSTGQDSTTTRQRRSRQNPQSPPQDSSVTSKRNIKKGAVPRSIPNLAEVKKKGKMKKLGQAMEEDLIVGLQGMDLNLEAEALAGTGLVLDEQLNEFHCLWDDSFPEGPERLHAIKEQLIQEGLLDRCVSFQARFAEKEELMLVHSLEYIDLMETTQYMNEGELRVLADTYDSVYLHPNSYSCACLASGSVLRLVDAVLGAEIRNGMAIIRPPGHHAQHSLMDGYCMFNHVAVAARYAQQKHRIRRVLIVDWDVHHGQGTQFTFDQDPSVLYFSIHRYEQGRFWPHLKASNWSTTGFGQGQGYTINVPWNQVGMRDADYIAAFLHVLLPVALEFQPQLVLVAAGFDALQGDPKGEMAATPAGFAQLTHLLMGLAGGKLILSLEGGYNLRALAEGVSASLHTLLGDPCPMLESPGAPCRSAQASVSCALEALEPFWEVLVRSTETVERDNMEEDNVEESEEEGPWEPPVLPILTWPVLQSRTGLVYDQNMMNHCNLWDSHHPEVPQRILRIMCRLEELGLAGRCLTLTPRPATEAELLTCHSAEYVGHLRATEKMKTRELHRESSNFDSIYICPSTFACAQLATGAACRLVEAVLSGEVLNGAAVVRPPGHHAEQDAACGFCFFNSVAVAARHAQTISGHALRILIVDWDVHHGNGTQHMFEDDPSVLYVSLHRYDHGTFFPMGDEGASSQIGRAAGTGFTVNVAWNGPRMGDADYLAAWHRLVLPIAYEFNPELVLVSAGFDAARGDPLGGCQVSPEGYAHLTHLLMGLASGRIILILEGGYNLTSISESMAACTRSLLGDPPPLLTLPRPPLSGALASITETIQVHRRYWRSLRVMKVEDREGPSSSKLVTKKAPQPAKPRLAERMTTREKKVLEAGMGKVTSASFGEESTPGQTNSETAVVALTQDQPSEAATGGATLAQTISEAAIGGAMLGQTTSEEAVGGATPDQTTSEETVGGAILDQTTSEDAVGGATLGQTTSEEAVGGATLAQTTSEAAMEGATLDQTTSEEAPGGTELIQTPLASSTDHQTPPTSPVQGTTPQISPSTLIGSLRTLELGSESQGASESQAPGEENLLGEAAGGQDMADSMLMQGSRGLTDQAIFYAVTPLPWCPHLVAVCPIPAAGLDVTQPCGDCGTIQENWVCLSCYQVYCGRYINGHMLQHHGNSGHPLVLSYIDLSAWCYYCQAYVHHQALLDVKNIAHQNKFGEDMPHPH

[2] = target: T1, von Hippel-Lindau disease tumor suppressor/Protein deacetylase HDAC6; experiment: Protac activity at VHL/HDAC6 in human MM1S cells assessed as HDAC6 degradation at 100 nM measured after 6 hrs by Western blot analysis
Procedure, shortened: (§2)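 MM1S cells were treated with degraders at 100 nM for 6 h. Lysates were analysed by Western blot for HDAC6 and acetylated tubulin.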
Target sequence in this assay (P40337 whole entry, looked up): as the sequence (P40337 whole entry, looked up) above
Target sequence in this assay (Q9UBN7 whole entry, looked up): as the sequence (Q9UBN7 whole entry, looked up) above

[3] = target: T1, von Hippel-Lindau disease tumor suppressor/Protein deacetylase HDAC6; experiment: Protac activity at VHL/HDAC6 in human MM1S cells measured after 6 hrs by ELISA; procedure, shortened: as §1
Target sequence in this assay (Q9UBN7 whole entry): as the sequence (Q9UBN7 whole entry, looked up) above
Target sequence in this assay (P40337 whole entry): as the sequence (P40337 whole entry, looked up) above

[4] = target: T1, von Hippel-Lindau disease tumor suppressor/Protein deacetylase HDAC6; experiment: Protac activity at VHL/HDAC6 in human MM1S cells assessed as HDAC6 degradation at 100 nM measured after 6 hrs by ELISA
Procedure, shortened: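 Linker-length screen. MM1S cells were treated with degraders at 100 nM for 6 h, and HDAC6 protein level was quantified by in-cell ELISA.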
Target sequence in this assay (P40337 whole entry, looked up): as above
Target sequence in this assay (Q9UBN7 whole entry, looked up): as the sequence (Q9UBN7 whole entry, looked up) above

[5] = target: T1, von Hippel-Lindau disease tumor suppressor/Protein deacetylase HDAC6; experiment: Protac activity at VHL/HDAC6 in human MM1S cells assessed as increase in tubulin acetylation at 100 nM measured after 6 hrs by Western blot analysis; procedure, shortened: as §2
Target sequence in this assay (P40337 whole entry, looked up): as the sequence (P40337 whole entry, looked up) above
Target sequence in this assay (Q9UBN7 whole entry, looked up): as the sequence (Q9UBN7 whole entry, looked up) above

[6] = target: T2, Protein cereblon/Protein deacetylase HDAC6 (Mus musculus, UniProt Q9Z2V5+Q8C7D2); experiment: Protac activity at CRBN/HDAC6 in mouse 4935 cells assessed as HDAC6 degradation after 6 hrs by Western blot analysis
T2 sequence (Q9Z2V5 whole entry): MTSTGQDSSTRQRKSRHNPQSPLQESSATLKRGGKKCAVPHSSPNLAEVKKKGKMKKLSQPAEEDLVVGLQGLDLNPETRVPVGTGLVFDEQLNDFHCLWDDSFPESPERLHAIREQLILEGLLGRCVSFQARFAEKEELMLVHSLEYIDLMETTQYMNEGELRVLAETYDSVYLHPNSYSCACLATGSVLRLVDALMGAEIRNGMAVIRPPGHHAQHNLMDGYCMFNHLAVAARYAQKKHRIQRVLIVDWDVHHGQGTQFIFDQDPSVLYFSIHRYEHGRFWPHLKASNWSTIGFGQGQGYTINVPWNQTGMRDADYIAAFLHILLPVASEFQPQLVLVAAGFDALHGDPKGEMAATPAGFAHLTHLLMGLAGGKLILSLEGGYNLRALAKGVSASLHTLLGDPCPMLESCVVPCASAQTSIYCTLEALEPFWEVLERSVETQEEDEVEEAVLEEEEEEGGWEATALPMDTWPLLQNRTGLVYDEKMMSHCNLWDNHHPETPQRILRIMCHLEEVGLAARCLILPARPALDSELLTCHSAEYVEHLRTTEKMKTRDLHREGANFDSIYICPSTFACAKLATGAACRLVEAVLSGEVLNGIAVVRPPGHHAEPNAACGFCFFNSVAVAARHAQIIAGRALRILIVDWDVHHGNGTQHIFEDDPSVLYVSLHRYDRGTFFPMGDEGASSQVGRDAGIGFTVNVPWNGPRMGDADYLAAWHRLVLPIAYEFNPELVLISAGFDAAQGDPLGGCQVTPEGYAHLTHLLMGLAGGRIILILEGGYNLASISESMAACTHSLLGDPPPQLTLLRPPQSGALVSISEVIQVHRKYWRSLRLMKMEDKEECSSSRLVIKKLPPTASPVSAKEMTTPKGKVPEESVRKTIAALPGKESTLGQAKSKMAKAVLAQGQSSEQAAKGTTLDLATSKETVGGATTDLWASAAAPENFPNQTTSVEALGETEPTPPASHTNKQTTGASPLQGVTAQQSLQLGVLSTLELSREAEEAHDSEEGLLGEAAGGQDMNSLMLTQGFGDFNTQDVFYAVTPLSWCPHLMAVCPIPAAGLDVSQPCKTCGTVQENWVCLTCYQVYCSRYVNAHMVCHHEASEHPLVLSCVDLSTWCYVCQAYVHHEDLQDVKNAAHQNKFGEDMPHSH
T2 sequence (Q8C7D2 whole entry): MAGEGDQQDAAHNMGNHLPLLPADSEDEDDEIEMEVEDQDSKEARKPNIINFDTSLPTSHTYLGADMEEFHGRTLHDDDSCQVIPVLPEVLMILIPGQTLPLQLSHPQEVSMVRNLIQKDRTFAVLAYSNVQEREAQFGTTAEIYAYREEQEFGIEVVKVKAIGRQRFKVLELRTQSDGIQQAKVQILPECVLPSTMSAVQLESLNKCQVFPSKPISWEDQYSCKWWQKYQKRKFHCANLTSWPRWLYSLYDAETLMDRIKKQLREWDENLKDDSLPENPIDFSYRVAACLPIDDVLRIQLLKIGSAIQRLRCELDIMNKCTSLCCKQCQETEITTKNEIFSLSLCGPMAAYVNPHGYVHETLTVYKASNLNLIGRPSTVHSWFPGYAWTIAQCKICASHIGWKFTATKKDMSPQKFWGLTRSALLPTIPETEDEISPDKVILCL
Procedure, shortened: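 Mouse 4935 cells were treated with degraders for 6 h, then analysed by Western blot for HDAC6 and acetylated tubulin.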

[7] = target: Protein cereblon/Protein deacetylase HDAC6 (Mus musculus) (UniProt Q9Z2V5+Q8C7D2); experiment: Protac activity at CRBN/HDAC6 in mouse 4935 cells assessed as HDAC6 degradation after 6 hrs by relative to control
Procedure, shortened: (§3)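 Mouse 4935 cells were treated with degrader for 6 h, and HDAC6 level was measured by in-cell ELISA.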

[8] = target: T2, Protein cereblon/Protein deacetylase HDAC6; experiment: Protac activity at CRBN/HDAC6 in mouse 4935 cells assessed as HDAC6 degradation after 6 hrs by ELISA; procedure, shortened: as §3
[9] = target: T3, Protein cereblon/Protein deacetylase HDAC6 (Homo sapiens, UniProt Q9UBN7+Q96SW2); experiment: Protac activity at CRBN/HDAC6 in human MM1S cells assessed as increase in tubulin acetylation at 300 nM to 1 microM after 6 hrs by Western blot analysis
Target sequence in this assay (Q96SW2 whole entry, looked up): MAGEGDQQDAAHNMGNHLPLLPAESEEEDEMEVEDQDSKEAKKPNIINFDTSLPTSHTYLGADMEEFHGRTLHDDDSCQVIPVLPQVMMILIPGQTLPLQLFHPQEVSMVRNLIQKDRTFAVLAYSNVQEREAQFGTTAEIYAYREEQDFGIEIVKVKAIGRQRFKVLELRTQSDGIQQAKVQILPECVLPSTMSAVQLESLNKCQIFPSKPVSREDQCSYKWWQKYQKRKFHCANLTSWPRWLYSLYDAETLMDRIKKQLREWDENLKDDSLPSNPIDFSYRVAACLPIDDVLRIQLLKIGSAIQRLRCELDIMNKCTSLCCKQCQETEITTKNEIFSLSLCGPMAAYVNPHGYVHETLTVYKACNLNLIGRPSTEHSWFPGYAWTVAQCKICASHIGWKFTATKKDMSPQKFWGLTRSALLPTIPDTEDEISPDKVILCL
Target sequence in this assay (Q9UBN7 whole entry, looked up): as the sequence (Q9UBN7 whole entry, looked up) above

[10] = target: T3, Protein cereblon/Protein deacetylase HDAC6; experiment: Protac activity at CRBN/HDAC6 in human MM1S cells assessed as reduction in protein level at 100 nM after 4 hrs by Western blot analysis
Target sequence in this assay (Q96SW2 whole entry, looked up): as the sequence (Q96SW2 whole entry, looked up) above
Target sequence in this assay (Q9UBN7 whole entry, looked up): as the sequence (Q9UBN7 whole entry, looked up) above

[11] = target: T3, Protein cereblon/Protein deacetylase HDAC6; experiment: Protac activity at CRBN/HDAC6 in human MM1S cells measured after 6 hrs by ELISA; procedure, shortened: as §1
Target sequence in this assay (Q9UBN7 whole entry): as the sequence (Q9UBN7 whole entry, looked up) above
Target sequence in this assay (Q96SW2 whole entry): as the sequence (Q96SW2 whole entry, looked up) above

[12] = target: T3, Protein cereblon/Protein deacetylase HDAC6; experiment: Protac activity at CRBN/HDAC6 in human MM1S cells measured after 6 hrs by ELISA relative to control; procedure, shortened: as §1
Target sequence in this assay (Q96SW2 whole entry, looked up): as above
Target sequence in this assay (Q9UBN7 whole entry, looked up): as the sequence (Q9UBN7 whole entry, looked up) above

[13] = target: T3, Protein cereblon/Protein deacetylase HDAC6; experiment: Protac activity at CRBN/HDAC6 in human MM1S cells assessed as reduction in protein level at 100 nM after 30 mins by Western blot analysis
Target sequence in this assay (Q96SW2 whole entry, looked up): as the sequence (Q96SW2 whole entry, looked up) above
Target sequence in this assay (Q9UBN7 whole entry, looked up): as the sequence (Q9UBN7 whole entry, looked up) above

Activity [2] | Activity [4] | Compound | further results
Active | Active | CCCCN(Cc1ccc(C(=O)NO)cc1)C(=O)Nc1ccc(OCCCCCCCCCn2cc(CCCCC(=O)N[C@H](C(=O)N3C[C@H](O)C[C@H]3C(=O)NCc3ccc(-c4scnc4C)cc3)C(C)(C)C)nn2)cc1 | Activity [5]: Active
 | Active | CCCCN(Cc1ccc(C(=O)NO)cc1)C(=O)Nc1ccc(OCCCCCCCn2cc(CCCCC(=O)N[C@H](C(=O)N3C[C@H](O)C[C@H]3C(=O)NCc3ccc(-c4scnc4C)cc3)C(C)(C)C)nn2)cc1 | 
Active | Active | CCCCN(Cc1ccc(C(=O)NO)cc1)C(=O)Nc1ccc(OCCCCCCCCn2cc(CCCCC(=O)N[C@H](C(=O)N3C[C@H](O)C[C@H]3C(=O)NCc3ccc(-c4scnc4C)cc3)C(C)(C)C)nn2)cc1 | 
 | Active | CCCCN(Cc1ccc(C(=O)NO)cc1)C(=O)Nc1ccc(OCCCCCCn2cc(CCCCC(=O)N[C@H](C(=O)N3C[C@H](O)C[C@H]3C(=O)NCc3ccc(-c4scnc4C)cc3)C(C)(C)C)nn2)cc1 | 

Continued, compound first:

Compound | Activity [2] | Activity [4] | further results
CCCCN(Cc1ccc(C(=O)NO)cc1)C(=O)Nc1ccc(OCCCCCCCCCCCCn2cc(CCCCC(=O)N[C@H](C(=O)N3C[C@H](O)C[C@H]3C(=O)NCc3ccc(-c4scnc4C)cc3)C(C)(C)C)nn2)cc1 | Active | Active | Emax [1]: 89%; DC50 [3]: 0.011 µM
CCCCN(Cc1ccc(C(=O)NO)cc1)C(=O)Nc1ccc(OCCCCn2cc(CCCCC(=O)N[C@H](C(=O)N3C[C@H](O)C[C@H]3C(=O)NCc3ccc(-c4scnc4C)cc3)C(C)(C)C)nn2)cc1 |  | Active | 
CCCCN(Cc1ccc(C(=O)NO)cc1)C(=O)Nc1ccc(OCCCCCn2cc(CCCCC(=O)N[C@H](C(=O)N3C[C@H](O)C[C@H]3C(=O)NCc3ccc(-c4scnc4C)cc3)C(C)(C)C)nn2)cc1 |  | Active | 
CCCCN(Cc1ccc(C(=O)NO)cc1)C(=O)Nc1ccc(OCCCCCCCCCCn2cc(CCCCC(=O)N[C@H](C(=O)N3C[C@H](O)C[C@H]3C(=O)NCc3ccc(-c4scnc4C)cc3)C(C)(C)C)nn2)cc1 | Active | Active | Activity [5]: Active
CCCCN(Cc1ccc(C(=O)NO)cc1)C(=O)Nc1ccc(OCCn2cc(CCCCC(=O)N[C@H](C(=O)N3C[C@H](O)C[C@H]3C(=O)NCc3ccc(-c4scnc4C)cc3)C(C)(C)C)nn2)cc1 |  | Active | 
CCCCN(Cc1ccc(C(=O)NO)cc1)C(=O)Nc1ccc(OCCCCCn2cc(CNc3cccc4c3C(=O)N(C3CCC(=O)NC3=O)C4=O)nn2)cc1 (stereo unspecified) |  |  | DC50 [6]: 0.36 µM; Emax [7]: 45%; DC50 [8]: 0.018 µM; Activity [9]: Active; Activity [10]: Active; DC50 [11]: 0.0022 µM; Emax [12]: 86%; Activity [13]: Active
CCCCN(Cc1ccc(C(=O)NO)cc1)C(=O)Nc1ccc(OCCCn2cc(CCCCC(=O)N[C@H](C(=O)N3C[C@H](O)C[C@H]3C(=O)NCc3ccc(-c4scnc4C)cc3)C(C)(C)C)nn2)cc1 |  | Active | 
